Test results reported in ChEMBL document CHEMBL4330143, “Maximizing ER-α Degradation Maximizes Activity in a Tamoxifen-Resistant Breast Cancer Model: Identification of GDC-0927” (ACS Med Chem Lett, 2019).
The source made the active and inactive calls. The rule behind the calls is not given here.

Columns and labels:
[1] = biological target: T1, Glucocorticoid receptor (Homo sapiens) (UniProt P04150); assay: Antagonist activity at GR (unknown origin) by transcriptional reporter assay
T1 sequence (whole entry): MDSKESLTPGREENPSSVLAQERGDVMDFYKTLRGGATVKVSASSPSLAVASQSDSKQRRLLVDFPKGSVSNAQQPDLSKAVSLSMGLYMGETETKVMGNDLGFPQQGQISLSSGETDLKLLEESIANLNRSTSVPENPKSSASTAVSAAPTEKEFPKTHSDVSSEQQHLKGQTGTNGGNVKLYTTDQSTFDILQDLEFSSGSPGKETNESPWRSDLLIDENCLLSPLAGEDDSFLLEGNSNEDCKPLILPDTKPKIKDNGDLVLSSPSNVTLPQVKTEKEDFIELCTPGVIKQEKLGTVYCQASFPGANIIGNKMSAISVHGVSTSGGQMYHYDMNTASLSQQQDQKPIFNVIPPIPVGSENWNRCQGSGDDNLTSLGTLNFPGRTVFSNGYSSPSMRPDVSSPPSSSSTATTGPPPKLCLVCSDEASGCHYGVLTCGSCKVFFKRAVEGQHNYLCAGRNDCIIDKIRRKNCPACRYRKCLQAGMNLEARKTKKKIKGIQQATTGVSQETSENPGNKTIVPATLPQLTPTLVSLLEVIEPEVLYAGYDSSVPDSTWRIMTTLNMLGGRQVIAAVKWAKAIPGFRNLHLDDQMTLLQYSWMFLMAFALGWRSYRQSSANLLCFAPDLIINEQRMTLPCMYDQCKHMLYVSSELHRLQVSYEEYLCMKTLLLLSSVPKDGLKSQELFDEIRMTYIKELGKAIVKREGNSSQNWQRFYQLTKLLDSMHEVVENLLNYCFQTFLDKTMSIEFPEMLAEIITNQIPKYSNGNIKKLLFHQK

[2] = biological target: T2, Mineralocorticoid receptor (Homo sapiens) (UniProt P08235); assay: Antagonist activity at MR (unknown origin) by transcriptional reporter assay
T2 sequence (whole entry): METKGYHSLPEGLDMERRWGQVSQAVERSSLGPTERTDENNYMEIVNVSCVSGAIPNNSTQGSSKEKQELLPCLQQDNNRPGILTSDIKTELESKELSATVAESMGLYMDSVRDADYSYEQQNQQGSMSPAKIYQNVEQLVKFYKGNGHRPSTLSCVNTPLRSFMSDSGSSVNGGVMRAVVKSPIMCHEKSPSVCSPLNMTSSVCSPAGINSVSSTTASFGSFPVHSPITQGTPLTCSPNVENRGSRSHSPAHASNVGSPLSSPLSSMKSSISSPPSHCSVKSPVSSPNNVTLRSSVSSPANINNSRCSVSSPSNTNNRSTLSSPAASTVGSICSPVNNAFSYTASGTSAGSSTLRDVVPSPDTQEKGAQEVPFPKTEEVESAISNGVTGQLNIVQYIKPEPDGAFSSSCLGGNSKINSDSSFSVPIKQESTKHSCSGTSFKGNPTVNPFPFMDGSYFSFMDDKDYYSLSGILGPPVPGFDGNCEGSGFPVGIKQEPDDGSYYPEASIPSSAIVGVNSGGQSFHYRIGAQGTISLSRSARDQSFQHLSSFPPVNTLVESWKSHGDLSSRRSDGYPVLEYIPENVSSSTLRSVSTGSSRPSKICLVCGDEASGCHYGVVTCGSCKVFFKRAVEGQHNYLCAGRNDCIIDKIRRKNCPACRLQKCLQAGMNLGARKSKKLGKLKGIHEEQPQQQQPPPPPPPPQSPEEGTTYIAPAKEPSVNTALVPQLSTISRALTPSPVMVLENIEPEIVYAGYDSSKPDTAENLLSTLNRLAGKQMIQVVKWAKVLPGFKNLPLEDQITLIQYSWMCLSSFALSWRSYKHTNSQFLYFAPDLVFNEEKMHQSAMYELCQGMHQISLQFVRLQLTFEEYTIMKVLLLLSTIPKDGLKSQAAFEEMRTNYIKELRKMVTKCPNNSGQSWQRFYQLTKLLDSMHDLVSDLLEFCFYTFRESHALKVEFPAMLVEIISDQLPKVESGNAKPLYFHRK

MCF7 = assay: Antitumor activity against tamoxifen-resistant human MCF7 cells xenografted in nude mouse at 100 mg/kg, po daily for 28 days; format: functional, organism-based
In short: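 Tamoxifen-resistant MCF-7 tumours grown subcutaneously in mice, with estradiol supplied from subcutaneous 0.72 mg estradiol pellets.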

[3] = Genotoxicity in Salmonella typhimurium TA98 by Ames test; format: toxicity; conditions: salmonella enterica subsp. enterica serovar […]
[4] = biological target: T3, Progesterone receptor (Homo sapiens) (UniProt P06401); assay: Antagonist activity at PR-B (unknown origin) by transcriptional reporter assay
T3 sequence (whole entry): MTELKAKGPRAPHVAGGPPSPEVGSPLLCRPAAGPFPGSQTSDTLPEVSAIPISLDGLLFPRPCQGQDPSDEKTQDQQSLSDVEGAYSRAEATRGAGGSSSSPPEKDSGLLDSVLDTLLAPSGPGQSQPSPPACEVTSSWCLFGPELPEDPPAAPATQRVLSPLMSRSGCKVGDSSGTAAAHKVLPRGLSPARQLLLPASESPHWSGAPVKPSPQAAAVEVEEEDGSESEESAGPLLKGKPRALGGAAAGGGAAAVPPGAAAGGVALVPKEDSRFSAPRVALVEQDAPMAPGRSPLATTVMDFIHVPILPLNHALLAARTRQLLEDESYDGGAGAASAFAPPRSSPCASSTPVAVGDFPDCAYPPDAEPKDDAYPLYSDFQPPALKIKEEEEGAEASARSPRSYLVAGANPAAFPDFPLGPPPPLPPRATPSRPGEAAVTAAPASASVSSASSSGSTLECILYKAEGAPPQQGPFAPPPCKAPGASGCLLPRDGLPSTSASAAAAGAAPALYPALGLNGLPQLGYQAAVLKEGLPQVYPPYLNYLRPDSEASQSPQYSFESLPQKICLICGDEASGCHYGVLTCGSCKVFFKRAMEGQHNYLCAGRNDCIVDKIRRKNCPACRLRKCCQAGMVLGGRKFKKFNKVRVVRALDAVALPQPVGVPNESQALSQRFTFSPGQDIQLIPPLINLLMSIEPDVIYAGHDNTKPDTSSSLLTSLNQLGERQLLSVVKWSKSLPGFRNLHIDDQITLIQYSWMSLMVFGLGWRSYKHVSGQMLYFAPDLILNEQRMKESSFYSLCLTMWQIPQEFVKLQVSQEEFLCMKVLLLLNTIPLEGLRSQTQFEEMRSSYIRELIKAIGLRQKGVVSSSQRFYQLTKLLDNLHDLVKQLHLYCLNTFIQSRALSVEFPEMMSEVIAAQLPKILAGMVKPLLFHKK

[5] = Unbound AUC (0 to 24 hrs) in nude mouse xenografted with tamoxifen-resistant human MCF7 cells at 100 mg/kg, po daily for 28 days measured on day 28 post last dose; format: ADME, organism-based; conditions: in vivo
In short: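 Tamoxifen-resistant MCF-7 xenograft mice carrying subcutaneous 0.72 mg estradiol pellets. Plasma pharmacokinetics sampled on day 28 of the study, at take-down.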

SMILES: CC1=C(c2cccc(O)c2)[C@H](c2ccc(OCCN3CC(CF)C3)cc2)Oc2ccc(O)cc21
- inhibition [1]: inactive
- inhibition [2]: inactive
- Activity (MCF7): Active
- Activity [3]: Non-Toxic
- inhibition [4]: inactive
- fAUC [5]: 130 ng·h/mL
